From ChEMBL document CHEMBL1177866, “Synthesis, antiproliferative activity evaluation and structure-activity relationships of novel aromatic urea and amide analogues of N-phenyl-N'-(2-chloroethyl)ureas” (Eur J Med Chem, 2010) come the findings set out here.

One experiment relates to HT-29. The experiment in a line: Antiproliferative activity against human HT-29 cells after 48 hrs. In kind it is functional, cell-based. The settings on record: HT-29, 48 h. Summed up: (§1)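 TCA fixation, sulforhodamine B stain, absorbance 585 nm minus day-of-treatment background plate; inhibition vs DMSO control; at least triplicate; IC50 accepted if within-experiment variability under 10%.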

In another experiment the test system is MCF7. The experiment is described as follows: Antiproliferative activity against human MCF7 cells after 48 hrs. Format: functional, cell-based. The note with it: MCF7, 48 h. The method in brief:
as §1

For a further experiment, the system named is M21. The experiment is described as follows: Antiproliferative activity against human M21 cells after 48 hrs. In kind it is functional, cell-based. The note with it: M21, 48 h. Summed up: as §1
For experiment [1], the target named is Tubulin beta (Homo sapiens) (UniProt P68371+Q9H4B7+Q13509+P04350+Q3ZCM7+P07437+Q13885+Q9BVA1+Q9BUF5+A6NNZ2). The experiment in a line: inhibition of beta tubulin acylation in human M21 cells assessed as beta-tubulin band migration by Western blotting. In kind it is cell-based. The method in brief:
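Floating plus adherent cells pooled, lysed in Laemmli buffer, 10% SDS-PAGE, nitrocellulose; blocked in TBS pH 7.4 with 5% milk/0.1% Tween 20, probed with monoclonal anti-β-tubulin 1:500 then peroxidase anti-mouse 1:2500.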
(In western blotting, separated proteins are transferred to a membrane and probed.)

Activity calls are given as the source filed them. The rule behind the calls is not given here.

For the compound `O=C(CCl)NC(=O)Nc1ccc(I)cc1`, the IC50 – broadly, the concentration that gives 50% inhibition – with HT-29 was determined as 11 µM; with MCF7 it was 4.9 µM; with M21, 8.1 µM.
For the compound `O=C(NCCCCl)Nc1cccc(CCCCCO)c1`, the IC50 in the experiment on HT-29 is 19 µM; in the experiment with MCF7, more than 100 µM; with M21, 35 µM.
Consider `CC(=O)CCCCc1cccc(NC(=O)CCCCl)c1`, for which the IC50 with HT-29, in the experiment on MCF7 and in the experiment on M21 was more than 100 µM each time.
Consider `O=C(CCl)NC(=O)Nc1cccc(CCCCCO)c1`, for which the outcome in experiment [1] was inactive. Moreover, the IC50 in the experiment on HT-29 is 10 µM; in the experiment on MCF7 it was 5.7 µM; in the experiment on M21, 4.6 µM.
Consider `O=C(CCCl)Nc1cccc(CCCCCO)c1`, for which the IC50 in the experiment on HT-29, with MCF7 and with M21 was more than 100 µM in each case.
As to `C=CC(=O)NCc1ccc(C(C)(C)C)cc1`, the half-maximal inhibitory concentration (IC50) in the experiment with HT-29 was more than 100 µM; with MCF7, more than 100 µM; in the experiment with M21 it was 72 µM.
`COCCCCCc1cccc(NC(=O)CCl)c1`: the result in experiment [1] was inactive. Further, the results for the IC50 in the experiment on HT-29, in the experiment on MCF7 and in the experiment with M21 were 13 µM, 12 µM and 6.9 µM, respectively.
Take `O=C(CCCl)Nc1ccc(I)cc1`: in experiment [1], the outcome was inactive. Moreover, the results for the IC50 with HT-29, with MCF7 and in the experiment with M21 were 18 µM, 26 µM and 20 µM, respectively.
Regarding `O=C(CCl)Nc1ccc(I)cc1`, the result in experiment [1] was inactive. Besides, the 50% inhibitory concentration (IC50) in the experiment with HT-29 is 9.7 µM; in the experiment on MCF7, 6.2 µM; in the experiment with M21, 5.1 µM.
As for `C=CC(=O)Nc1cccc(CCCCCO)c1`, the concentration for half-maximal inhibition (IC50) in the experiment with HT-29 is more than 100 µM; in the experiment on MCF7, more than 100 µM; in the experiment on M21, 98 µM.
Turning to `COCCCCCc1cccc(NC(=O)NCCCCl)c1`, the IC50 was 56 µM in the experiment on HT-29, 50 µM in the experiment on MCF7 and 51 µM in the experiment with M21.
In the case of `CCCCCc1cccc(NC(=O)CCCCl)c1`, the half-inhibitory concentration (IC50) in the experiment on HT-29, with MCF7 and in the experiment with M21 was more than 100 µM each time.
For the compound `CCNC(=O)Nc1cccc(CCCCCO)c1`, the half-maximal inhibitory concentration (IC50) in the experiment on HT-29, in the experiment on MCF7 and in the experiment with M21 was more than 100 µM throughout.
For `C=CC(=O)Nc1ccc(I)cc1`, in experiment [1], the outcome was inactive. In addition, the 50% inhibitory concentration (IC50) in the experiment with HT-29 was 15 µM; in the experiment with MCF7, 17 µM; with M21, 11 µM.
`CC(C)(C)c1ccc(NC(=O)CCCl)cc1`: the IC50 was 88 µM with HT-29, 49 µM in the experiment on MCF7 and 74 µM in the experiment with M21.
The like results for `CC(C)(C)c1ccc(CNC(=O)CCCCl)cc1` were, in that order, 72 µM, 92 µM and 69 µM.
The corresponding values for `CCNC(=O)Nc1ccc(I)cc1` are more than 100 µM, more than 100 µM and more than 100 µM.
For `CC(C)(C)c1ccc(CNC(=O)CCCl)cc1`, the half-maximal inhibitory concentration (IC50) was 87 µM in the experiment on HT-29, 67 µM with MCF7 and more than 100 µM with M21.
Turning to `O=C(NCCCCl)Nc1ccc(I)cc1`, the IC50 in the experiment on HT-29 is 90 µM; in the experiment on MCF7 it was more than 100 µM; in the experiment with M21, more than 100 µM.
On to `CC(C)(C)c1ccc(CNC(=O)CCl)cc1`, for which the outcome in experiment [1] was inactive. In addition, the half-inhibitory concentration (IC50) in the experiment with HT-29 was found to be 18 µM; in the experiment with MCF7, 23 µM; with M21, 16 µM.
Consider `C=CC(=O)Nc1cccc(CCCCC)c1`, for which the half-inhibitory concentration (IC50) with HT-29 turned out to be 31 µM; with MCF7 it was 49 µM; in the experiment with M21, 27 µM.
Take `COCCCCCc1cccc(NC(=O)NC(=O)CCl)c1`: in experiment [1], the outcome was inactive. Further, the IC50 in the experiment on HT-29 worked out at 10 µM; with MCF7 it was 6.1 µM; in the experiment on M21, 4.2 µM.
With `CCCCCc1cccc(NC(=O)NC(=O)CCl)c1`, the result in experiment [1] was inactive. Also, the half-inhibitory concentration (IC50) stood at 8.4 µM in the experiment on HT-29, 8.3 µM in the experiment with MCF7 and 3.5 µM with M21.
Turning to `CCCCCc1cccc(NC(=O)CCl)c1`, in experiment [1], the result was inactive. The IC50 was found to be 12 µM with HT-29, 5.7 µM with MCF7 and 1.4 µM with M21.
Consider `CC(=O)CCCCc1cccc(NC(=O)CCCl)c1`, for which the IC50 in the experiment with HT-29, with MCF7 and in the experiment with M21 was more than 100 µM throughout.
Turning to `CCCCCc1cccc(NC(=O)NCC)c1`, the IC50 was 16 µM in the experiment with HT-29, 67 µM with MCF7 and 36 µM in the experiment with M21.
For the compound `O=C(CCCCl)Nc1cccc(CCCCCO)c1`, the IC50 with HT-29, in the experiment on MCF7 and in the experiment on M21 was more than 100 µM in each case.
Take `CC(C)(C)c1ccc(NC(=O)NC(=O)CCl)cc1`: the 50% inhibitory concentration (IC50) in the experiment on HT-29 came to 6.5 µM; in the experiment on MCF7, 2 µM; in the experiment on M21 it was 1.4 µM.
As to `CC(C)(C)c1ccc(NC(=O)CCl)cc1`, the outcome in experiment [1] was inactive. In addition, the values for the half-inhibitory concentration (IC50) with HT-29, in the experiment on MCF7 and with M21 were 15 µM, 5.4 µM and 5.4 µM, respectively.
For `COCCCCCc1cccc(NC(=O)CCCCl)c1`, the IC50 with HT-29, in the experiment with MCF7 and with M21 was more than 100 µM each time.
For the compound `C=CC(=O)Nc1cccc(CCCCC(C)=O)c1`, the IC50 came to 29 µM in the experiment with HT-29, 99 µM in the experiment on MCF7 and 33 µM in the experiment with M21.
The like results for `CCCCCc1cccc(NC(=O)NCCCCl)c1` were, in that order, 28 µM, 26 µM and 24 µM.
The corresponding values for `CC(C)(C)c1ccc(CNC(=O)NCCCCl)cc1` are 19 µM, 17 µM and 11 µM.
For the compound `CCNC(=O)Nc1cccc(CCCCC(C)=O)c1`, the IC50 in the experiment with HT-29 is 40 µM; in the experiment with MCF7 it was more than 100 µM; in the experiment with M21, more than 100 µM.
`CC(C)(C)c1ccc(NC(=O)NCCCCl)cc1`: the concentration for half-maximal inhibition (IC50) is 28 µM with HT-29, 49 µM in the experiment with MCF7 and 35 µM in the experiment on M21.
`CC(=O)CCCCc1cccc(NC(=O)NCCCCl)c1`: the IC50 with HT-29 came out at 41 µM; with MCF7 it was 71 µM; with M21, 36 µM.
The like results for `CCCCCc1cccc(NC(=O)CCCl)c1` were, in that order, 46 µM, 54 µM and 54 µM.
`CC(C)(C)c1ccc(CNC(=O)NC(=O)CCl)cc1`: the result in experiment [1] was inactive. Moreover, the 50% inhibitory concentration (IC50) is 7.1 µM in the experiment on HT-29, 2.8 µM in the experiment with MCF7 and 2.4 µM in the experiment on M21.
The like results for `C=CC(=O)Nc1ccc(C(C)(C)C)cc1` were, in that order, “inactive”, 24 µM, 29 µM and 22 µM.
As to `COCCCCCc1cccc(NC(=O)CCCl)c1`, the 50% inhibitory concentration (IC50) in the experiment on HT-29, in the experiment with MCF7 and in the experiment on M21 was more than 100 µM throughout.
`O=C(CCCCl)Nc1ccc(I)cc1`: the IC50 with HT-29, in the experiment on MCF7 and in the experiment on M21 was more than 100 µM in each case.
With `CCNC(=O)NCc1ccc(C(C)(C)C)cc1`, the half-inhibitory concentration (IC50) in the experiment with HT-29, in the experiment with MCF7 and with M21 was more than 100 µM each time.
With `CC(C)(C)c1ccc(NC(=O)CCCCl)cc1`, the concentration for half-maximal inhibition (IC50) in the experiment on HT-29, in the experiment with MCF7 and in the experiment with M21 was more than 100 µM throughout.
Regarding `C=CC(=O)Nc1cccc(CCCCCOC)c1`, the 50% inhibitory concentration (IC50) in the experiment on HT-29 was 40 µM; with MCF7, more than 100 µM; in the experiment on M21, 48 µM.
The corresponding values for `CCNC(=O)Nc1cccc(CCCCCOC)c1` are more than 100 µM, more than 100 µM and more than 100 µM.
